# The source made the active and inactive calls.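 Rule for the calls, unless noted: active = viability at or below 30% in both replicate assays; inconclusive = viability at or below 30% in just one of the two assays; inactive = the rest.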
# Tests used:
# [1] = SK-BR-3 cell growth inhibitors, pilot screen, 24 h, human (AID 572;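 active = viability at or below 10% of carrier control in both of two separate runs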;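 note: compound exposure lasted between 18 and 24 h rather than exactly 24 h; 100% = carrier-treated control wells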); settings: SK-BR-3 viability, CellTiter-Glo luminescence, at 10 µM, stronger effect = lower value
# [2] = HUVEC growth inhibition – cell-based, human, primary screen (AID 575); settings: HUVEC proliferation, CellTiter-Glo luminescence, 72 h; at 10 µM; stronger effect = lower value;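 note: 100% = median of untreated cell wells with 0.1% DMSO on each plate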
# Method in brief: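 System: primary human umbilical vein endothelial cells; Quantity: 1250 endothelial cells in each well; Buffer or medium: supplemented EBM, 2% fetal bovine serum; Doses: one dose, 10 µM final, 0.1% DMSO; Incubation: 72 h compound incubation; Technique: ATP-based CellTiter-Glo luminescent read; Evaluation: percent of median DMSO-control luminescence; Controls: vehicle and MePR control wells.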
# [3] = growth inhibitors of H69AR lung tumor, primary screen, human, duplicate replicates (AID 580;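 active = viability at or under a set limit in both replicates, limit being median viability minus 3 SD, cut at about 48% in these data, passing the limit was not always enough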;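 note: 100% = mean luminescence of untreated wells and 0% = no signal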); settings: H69AR lung tumor cells viability, ATP luminescence, 72 h; at 10 µM; stronger effect = lower value
# [4] = reversal of MRP1-mediated doxorubicin resistance, pilot screen, H69AR cells, doxorubicin co-treatment (AID 601;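 active = viability loss from added drug above about 55%, and viability with drug at most 40%, in both replicates, limit read from the data, passing the limit was not always enough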); settings: CellTiter-Glo, 72 h, at 10 µM; for differential viability (reversal): stronger effect = higher value
# [5] = 384-well plate pilot, post-Golgi transport modulator project, inhibition of yeast transport mutant growth (AID 636; in the data active = inhibition above about 31%); settings: absorbance 615 nm, about 18 h, stronger effect = higher value
# [6] = growth suppression of yeast trafficking mutant, preliminary HTS, modulators of trafficking downstream of Golgi apparatus project, 1536-format plate, OD 615 nm (AID 637; in the data active = inhibition above about 30%); settings: yeast transport mutant growth, absorbance 615 nm, 18 h; stronger effect = higher value
# [7] = H69AR cells + 2 uM doxorubicin, measured here: viability with 2 uM doxorubicin, stronger effect = lower value
# [8] = H69AR cells, compound alone cytotoxicity
Structure (SMILES),viability [1],viability [2],viability [3],differential viability (reversal) ([4]; H69AR cells + 2 uM doxorubicin),"viability [4, 7] [%]","viability [4, 8] [%]",inhibition [5],inhibition [6]
Cc1cc(Nc2ccccc2)n(-c2ccccc2)n1,123% (inactive),94.3% (inactive),101% (inactive),5.72% (inactive),95.6,101,-1.1% (inactive),-6.61% (inactive)
O=C(NO)c1ccccc1O,109% (inactive),86.7% (inactive),105% (inactive),23.1% (inactive),81.8,105,-1.95% (inactive),6.83% (inactive)
Cc1nc2ccc(C(=O)O)cc2c2c1CC(C)S2 (stereo unspecified),93% (inactive),96.8% (inactive),90.8% (inactive),-2.25% (inactive),93.1,90.8,-4.93% (inactive),0.55% (inactive)
CCC(C(=O)N1CCc2cc(OC)c(OC)cc2C1)c1ccccc1 (stereo unspecified),99% (inactive),109% (inactive),94.5% (inactive),2.46% (inactive),92,94.5,-4.52% (inactive),-11.9% (inactive)
COCCNC(=O)C(c1ccc(C)o1)N(Cc1cccs1)C(=O)c1snc(C(N)=O)c1N (stereo unspecified),87% (inactive),86.8% (inactive),86.4% (inactive),0.375% (inactive),86,86.4,4% (inactive),12.7% (inactive)
CCN1C(=O)/C(=C/N(C)c2ccccc2)OC1=S,97% (inactive),91.5% (inactive),93.7% (inactive),-0.96% (inactive),94.7,93.7,-2.6% (inactive),8.18% (inactive)
CCOc1ccccc1CN(Cc1ccco1)S(=O)(=O)c1ccc(-n2cnnn2)c(OC)c1,82.5% (inactive),54.7% (inactive),6.69% (active),-67.4% (inactive),74.1,6.69,-3.7% (inactive),-2.06% (inactive)
CCOc1ccccc1C(=O)Nn1c(C2CCC2)nc2ccccc2c1=O,91% (inactive),91.1% (inactive),93.7% (inactive),-18% (inactive),112,93.7,-4.11% (inactive),2.55% (inactive)
O=C(c1ccc(S(=O)(=O)N2CCC(c3nc4ccccc4s3)CC2)cc1)N1CCOCC1,97% (inactive),100% (inactive),71.4% (inactive),-28.7% (inactive),100,71.4,-5.34% (inactive),3.64% (inactive)
COc1ccc(-n2nc3cc(C)c(N)c(Br)c3n2)cc1,74% (inactive),85.6% (inactive),65.5% (inactive),-33.4% (inactive),98.9,65.5,-6.3% (inactive),-1.45% (inactive)
COc1cccc(Nc2nnc(SCC(=O)N3CC(C)OC(C)C3)s2)c1 (stereo unspecified),92% (inactive),75.3% (inactive),102% (inactive),2.69% (inactive),99.1,102,-2.4% (inactive),-0.36% (inactive)
Cn1c(=O)c2c(nc(NCCCO)n2Cc2cccc(Br)c2)n(C)c1=O,91% (inactive),104% (inactive),85.7% (inactive),0.26% (inactive),85.4,85.7,-5.73% (inactive),3.64% (inactive)
Cn1cnc2c1c(=O)[nH]c(=O)n2C,108% (inactive),85.7% (inactive),96.1% (inactive),-0.7% (inactive),96.8,96.1,-0.91% (inactive),6.33% (inactive)
Cn1c(=O)[nH]c(=O)c2c1ncn2CCN1CCOCC1,96% (inactive),102% (inactive),99.1% (inactive),5.28% (inactive),93.8,99.1,-2.6% (inactive),-1.48% (inactive)
COCC(=O)Nc1cc(OC)ccc1OC,83% (inactive),89% (inactive),102% (inactive),5.8% (inactive),96.1,102,-2.86% (inactive),0.66% (inactive)
CN1CCN(C(=O)NC2CCCN2S(=O)(=O)c2ccc(Cl)cc2)CC1 (stereo unspecified),100% (inactive),96.4% (inactive),88.9% (inactive),-0.73% (inactive),89.6,88.9,-1.1% (inactive),-4.68% (inactive)
COC(=O)C1=C(C)N(Cc2ccco2)C(=O)C1,96% (inactive),103% (inactive),96.1% (inactive),5.42% (inactive),90.7,96.1,-7.53% (inactive),5.82% (inactive)
Cc1c(C=NCCOCc2ccccc2)cnn1C,92% (inactive),109% (inactive),96.2% (inactive),14% (inactive),82.2,96.2,0% (inactive),-0.48% (inactive)
CCOC(=O)c1ccc2[nH]c3c(c2c1)CCCCC3=O,80% (inactive),105% (inactive),99.5% (inactive),8.96% (inactive),90.5,99.5,-3.6% (inactive),-0.73% (inactive)

Structure (SMILES),viability [1],viability [2],viability [3],differential viability (reversal) ([4]; H69AR cells + 2 uM doxorubicin),"viability [4, 7] [%]","viability [4, 8] [%]",inhibition [5],inhibition [6]
O=C(O)CCn1[nH]c(=O)ccc1=O,87% (inactive),102% (inactive),97.3% (inactive),3.97% (inactive),93.4,97.3,-2.05% (inactive),1.77% (inactive)
O=C(Nc1nnc(C2CCCC2)s1)C1CCN(S(=O)(=O)c2ccc(Cl)cc2)CC1,92% (inactive),94.4% (inactive),72.3% (inactive),3.83% (inactive),68.5,72.3,-5.87% (inactive),-5.64% (inactive)
COC(=O)c1ccccc1NC(=O)C1CCN(S(=O)(=O)c2cc(C)ccc2OC)CC1,78% (inactive),78.9% (inactive),79.1% (inactive),-13.2% (inactive),92.3,79.1,-11.1% (inactive),0.48% (inactive)
Cn1c(=O)c2c(ncn2CC(O)CO)n(C)c1=O (stereo unspecified),117% (inactive),92.8% (inactive),107% (inactive),12.3% (inactive),95,107,-5.45% (inactive),3% (inactive)
Cc1ccc2nc(-c3ccccn3)cc(C(=O)N3CCN(c4ncccn4)CC3)c2c1,100% (inactive),102% (inactive),77.8% (inactive),-5.74% (inactive),83.5,77.8,-2.7% (inactive),0.91% (inactive)
O=C(NC1CCCCC1)c1nc2c(nnn2Cc2ccccc2Cl)c(=O)[nH]1,77% (inactive),104% (inactive),110% (inactive),12% (inactive),98.4,110,-6.58% (inactive),-7.58% (inactive)
O=C(COC(=O)CCC1CCCC1)Nc1ccc(Cl)cn1,107% (inactive),101% (inactive),98.6% (inactive),5.36% (inactive),93.2,98.6,0% (inactive),-1.45% (inactive)
COc1ccc(CCN2C(=O)CC(N3CCOCC3)C2=O)cc1 (stereo unspecified),88% (inactive),89.4% (inactive),96.2% (inactive),16.3% (inactive),79.9,96.2,2.05% (inactive),-7.58% (inactive)
O=C(CSc1nnc(-c2ccco2)n1CC1CCCO1)NC1CCCC1 (stereo unspecified),116% (inactive),94.6% (inactive),94.3% (inactive),7.47% (inactive),86.8,94.3,-2% (inactive),-5.27% (inactive)
CCOC(=O)C1CN(S(=O)(=O)c2ccc(C)cc2)CCN1S(=O)(=O)c1ccc(C)cc1 (stereo unspecified),100% (inactive),101% (inactive),84.5% (inactive),-16.3% (inactive),101,84.5,-2.6% (inactive),-1.8% (inactive)
CC(C)OC(=O)c1cc(NC(=O)C2C3CCC(O3)C2C(=O)O)cc(C(=O)OC(C)C)c1 (stereo unspecified),106% (inactive),88.1% (inactive),92.9% (inactive),3.01% (inactive),89.9,92.9,-7.81% (inactive),-1.09% (inactive)
C[C@H](CS)C(=O)N1CCC[C@H]1C(=O)O,93% (inactive),92.7% (inactive),99.8% (inactive),8.21% (inactive),91.6,99.8,-2.47% (inactive),2.83% (inactive)
CCOc1nc(NCCC2=CCCCC2)nc(N2CCOCC2)n1,102% (inactive),95.8% (inactive),96.7% (inactive),14.6% (inactive),82.1,96.7,-3.33% (inactive),1.64% (inactive)
COC(=O)CSc1nnc(-c2cccs2)n1-c1ccc(Cl)cc1,88% (inactive),93.8% (inactive),89.8% (inactive),6.75% (inactive),83.1,89.8,-8.49% (inactive),-4.68% (inactive)
CSc1c(CC(=O)NCCO)n(C)c2ccccc12,108% (inactive),111% (inactive),102% (inactive),9.3% (inactive),93.1,102,-4.13% (inactive),0.91% (inactive)
C/C(=C\c1ccco1)C1C(C#N)=C(N)OC2=C1C(=O)CC(C)(C)C2 (stereo unspecified),110% (inactive),108% (inactive),80.1% (inactive),-9.17% (inactive),89.2,80.1,-7.43% (inactive),1.09% (inactive)
CC(=O)Nc1c(O)[nH]c2ccccc12,105% (inactive),102% (inactive),93.6% (inactive),-1.07% (inactive),94.7,93.6,-8.49% (inactive),6.36% (inactive)
Cc1oc2c(c1C(=O)NCc1ccccc1)CCCC2,81% (inactive),97% (inactive),107% (inactive),8.32% (inactive),99,107,-4.93% (inactive),-1.64% (inactive)
